# From ChEMBL document CHEMBL2150970, “Synthesis, anticancer activities and molecular modeling studies of novel indole retinoid derivatives” (Eur J Med Chem, 2012)
# Active and inactive are the calls of the source. The rule behind the calls is not given here.
# Experiments:
# [1] = test system: Huh-7; assay: Cytotoxicity against human HuH7 cells after 3 days by SRB assay; assay type: functional, cell-based
# In short: (§1)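 Human cancer cells grown in DMEM with 10% FCS and penicillin/streptomycin (CAMA-1 medium also had 1% sodium pyruvate), at 37 °C, 5% CO2. Seeded at 10⁴ cells/well, dosed 24 h later, and exposed 3 days. Fixed with ice-cold 10% TCA for 60 min, stained 10 min with 0.4% SRB at room temperature, washed with 1% acetic acid, dye dissolved in 10 mM Tris base, A515 read. Triplicate runs with matched DMSO controls; IC50 determined.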
# [2] = test system: T47D; assay: Cytotoxicity against human T47D cells after 3 days by SRB assay; assay type: functional, cell-based; in short: as §1
# [3] = test system: HCT-116; assay: Cytotoxicity against human HCT116 cells after 3 days by SRB assay; assay type: functional, cell-based; in short: as §1
# [4] = test system: SK-BR-3; assay: Cytotoxicity against human SKBR3 cells after 3 days by SRB assay; assay type: functional, cell-based; conditions: SK-BR-3, 72 h
# In short: (§2)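 Cells at 10⁴/well were treated 24 h after seeding and exposed for three days. They were then fixed in ice-cold 10% TCA for 60 min at 4 °C, stained with 0.4% SRB for 10 min at room temperature, washed with 1% acetic acid and solubilised in 10 mM Tris base. Absorbance was read at 515 nm. IC₅₀ was determined in triplicate with DMSO vehicle controls.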
# [5] = test system: MCF-12A; assay: Cytotoxicity against human MCF12A cells after 3 days by SRB assay; assay type: cell-based; conditions: 72 h; in short: as §2
# [6] = test system: MDA-MB-361; assay: Cytotoxicity against human MDA-MB-361 cells after 3 days by SRB assay; assay type: functional, cell-based; conditions: MDA-MB-361, 72 h; in short: as §2
# [7] = test system: ZR-75-1; assay: Cytotoxicity against human ZR-75-1 cells after 3 days by SRB assay; assay type: functional, cell-based; conditions: ZR-75-1, 72 h; in short: as §2
# [8] = test system: MCF7; assay: Cytotoxicity against human MCF7 cells after 3 days by SRB assay; assay type: functional, cell-based; conditions: MCF7, 72 h; in short: as §2
# [9] = test system: BT-20; assay: Cytotoxicity against human BT20 cells after 3 days by SRB assay; assay type: functional, cell-based; conditions: BT-20, 72 h; in short: as §2
# [10] = test system: MDA-MB-231; assay: Cytotoxicity against human MDA-MB-231 cells after 3 days by SRB assay; assay type: functional, cell-based; conditions: MDA-MB-231, 72 h; in short: as §2
# [11] = test system: MDA-MB-157; assay: Cytotoxicity against human MDA-MB-157 cells after 3 days by SRB assay; assay type: functional, cell-based; conditions: MDA-MB-157, 72 h; in short: as §2
# [12] = test system: MDA-MB-453; assay: Cytotoxicity against human MDA-MB-453 cells after 3 days by SRB assay; assay type: functional, cell-based; conditions: MDA-MB-453, 72 h; in short: as §2
# [13] = test system: BT-474; assay: Cytotoxicity against human BT474 cells after 3 days by SRB assay; assay type: functional, cell-based; conditions: BT-474, 72 h; in short: as §2
# [14] = test system: T47D; assay: Induction of apoptosis in ER-positive human T47D cells assessed as apoptotic cells at IC50 concentration after 3 days by Hoechst staining based fluorescent microscopy; assay type: functional, cell-based
# [15] = test system: MDA-MB-231; assay: Induction of apoptosis in ER-negative human MDA-MB-231 cells assessed as apoptotic cells at 3.6 uM measured on day 4 by Annexin-V-FITC/propidium iodide staining based FACS flow cytometry; assay type: functional
# In short: (§3)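 Cells seeded at 5×10⁵ per plate (37 °C, 5% CO2) and treated the following day at two concentrations. On days 2 and 4 after treatment, 1×10⁶ cells were stained with a FITC Annexin V/propidium iodide kit, kept on ice in the dark, and analysed at once on a FACSCalibur. Mean percentage of Annexin V+/PI+ cells is reported. Controls: matched DMSO, plus camptothecin and 1% v/v H2O2 as positive controls.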
# [16] = test system: MDA-MB-231; assay: Induction of apoptosis in ER-negative human MDA-MB-231 cells assessed as apoptotic cells at 1.83 uM after 3 days by Hoechst staining based fluorescent microscopy; assay type: functional, cell-based
# [17] = test system: MCF-12A; assay: Ratio of IC50 for human MCF12A cells to IC50 for human BT20 cells
# In short: (§4)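 Each IC50 came from the SRB assay after 3 days' exposure: 10⁴ cells/well, TCA fixation, 0.4% SRB, Tris solubilization, A515, triplicates, DMSO control. Ratio is immortalized normal breast MCF-12A IC50 over the breast cancer line's IC50. Media carried 10% FCS plus antibiotics: DMEM for most lines, DMEM with sodium pyruvate for CAMA-1/MDA-MB-157, glucose-rich RPMI for ZR-75-1, McCoy for SK-BR-3.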
# [18] = test system: CAMA-1; assay: Cytotoxicity against human CAMA1 cells after 3 days by SRB assay; assay type: functional, cell-based; conditions: CAMA-1, 72 h; in short: as §1
# [19] = test system: MDA-MB-231; assay: Induction of apoptosis in ER-negative human MDA-MB-231 cells assessed as apoptotic cells at 1.8 uM measured on day 2 by Annexin-V-FITC/propidium iodide staining based FACS flow cytometry; assay type: functional; in short: as §3
# [20] = test system: T47D; assay: Ratio of IC50 for human MCF12A cells to IC50 for human T47D cells; in short: as §4
# [21] = test system: MCF-12A; assay: Ratio of IC50 for human MCF12A cells to IC50 for human CAMA1 cells; in short: as §4
# [22] = test system: MDA-MB-361; assay: Ratio of IC50 for human MCF12A cells to IC50 for human MDA-MB-361 cells; in short: as §4
# [23] = test system: MDA-MB-231; assay: Induction of apoptosis in ER-negative human MDA-MB-231 cells assessed as apoptotic cells at 1.8 uM measured on day 4 by Annexin-V-FITC/propidium iodide staining based FACS flow cytometry; assay type: functional; in short: as §3
# [24] = test system: MDA-MB-453; assay: Ratio of IC50 for human MCF12A cells to IC50 for human MDA-MB-453 cells; in short: as §4
# [25] = test system: MDA-MB-231; assay: Induction of apoptosis in ER-negative human MDA-MB-231 cells assessed as apoptotic cells at 3.6 uM measured on day 2 by Annexin-V-FITC/propidium iodide staining based FACS flow cytometry; assay type: functional; in short: as §3
# [26] = test system: MCF7; assay: Ratio of IC50 for human MCF12A cells to IC50 for human MCF7 cells; in short: as §4
# [27] = test system: MDA-MB-157; assay: Ratio of IC50 for human MCF12A cells to IC50 for human MDA-MB-157 cells; in short: as §4
# [28] = Homo sapiens, Huh-7, 72 h, read-out: IC50
# [29] = Homo sapiens, T47D, 72 h, read-out: IC50
# [30] = Homo sapiens, HCT-116, 72 h, read-out: IC50
SMILES,"IC50 [1, 28] [nM]","IC50 [2, 29] [nM]","IC50 [3, 30] [nM]",IC50 [4] [nM],IC50 [5] [nM],IC50 [6] [nM],IC50 [7] [nM],IC50 [8] [nM],IC50 [9] [nM],IC50 [10] [nM],IC50 [11] [nM],IC50 [12] [nM],IC50 [13] [nM],further results
CC1(C)CCC(C)(C)c2cc(C(=O)/C=C/c3c[nH]c4ccc(Cl)cc34)ccc21,15400,13100,10700,,,,,,,,,,,
CC[C@@]1(O)C(=O)OCc2c1cc1n(c2=O)Cc2cc3ccccc3nc2-1 [CAMPTOTHECIN],60,< 10,< 10,< 10,< 10,170,< 10,< 10,< 10,< 10,20,< 10,12800,
COc1ccc2[nH]cc(/C=C/C(=O)c3ccc4c(c3)C(C)(C)CCC4(C)C)c2c1,15500,11400,13900,,,,,,,,,,,
CC1(C)CCC(C)(C)c2cc(C(=O)/C=C/c3c[nH]c4ccc(Br)cc34)ccc21,14000,11500,10800,,,,,,,,,,,
CC1(C)CCC(C)(C)c2cc(C(=O)/C=C/c3c[nH]c4ccc(C(=O)O)cc34)ccc21,,,,,,,,,,,,,,IC50 ([1]; huh-7): Not Active; IC50 ([2]; t47d): Not Active; IC50 ([3]; hct-116): Not Active
CC1(C)CCC(C)(C)c2cc(C(=O)/C=C/c3c[nH]c4ccccc34)ccc21,< 10,100,20,1290,3920,60,3880,1710,1310,1830,1460,< 10,1910,Activity [14]: Active; Activity [15]: 15.62%; Activity [16]: Active; Ratio IC50 [17]: 2.99; IC50 [18]: < 10 nM; Activity [19]: 7.1%; Ratio IC50 [20]: 3.38; Ratio IC50 [21]: > 392; Ratio IC50 [22]: 65.3; Activity [23]: 10.53%; Ratio IC50 [24]: > 392; Activity [25]: 6.83%; Ratio IC50 [26]: 2.29; Ratio IC50 [27]: 2.68
